Measured values from different studies.
pEC50, pIC50: −log10 of the molar value.
Effect on: cell growth or viability

C=CC(=O)NC1CCN(c2ncc3ncnc(Nc4ccc(Oc5ccc6c(c5)ncn6C)c(C)c4)c3n2)CC1 — pEC50 (SW1573): 7.10
O=C(O)c1ccccc1Nc1cccc(C(F)(F)F)c1 — GI50 (NCI-H23; SRB; 48 h): > 30 µM
C=CC(=O)N1CCN(c2nc(=O)n(-c3c(C)ccnc3C(C)C)c3nc(-c4c(O)cccc4F)c(F)cc23)[C@@H](C)C1 — pIC50 (NCI-H1573; ATP luminescence): < 5.00
Cc1noc2c1-c1ccccc1C(c1ccc(Cl)cc1)=N[C@H]2CC(N)=O — pIC50 (KG-1; ATP luminescence; 72 h): 6.28
Cc1c(C(=O)O)ccc2c3n(nc12)[C@@H]1[C@H](C3)N(CC2CC2)[C@@]2(C(=O)Nc3cc(Cl)ccc32)[C@H]1c1cccc(Cl)c1F — GI50 (Rh18; resazurin): 0.005 µM
COc1cc2nc(N3CCN(C(=O)C4COc5ccccc5O4)CC3)nc(N)c2cc1OC (stereo not drawn) — pIC50 (C6661; MTT; 48 h): 4.27
C=CC(=O)c1cccnc1Nc1cccc(C(F)(F)F)c1 — GI50 (NCI-H23; SRB; 48 h): 14.2 µM
CO[C@]12C[C@@H](COC(=O)c3cncc(Br)c3)CN(C)[C@@H]1Cc1cn(C)c3cccc2c13 — pIC50 (C6661; MTT; 48 h): 4.08
C=C(F)C(=O)N1CCN(c2nc(OC[C@@H]3CCCN3C)nc3c2CCN(c2cccc4cccc(Cl)c24)C3)C[C@@H]1CC#N — pIC50 (NCI-H23; ATP luminescence; 3D culture): 7.95
